Laboratory results reported in publication PMC2853048 (Journal of medicinal chemistry, 2009).

Experiments:
human Gli1 = target: T1, human Gli1 (Homo sapiens, UniProt P08151); test: Gli-mediated transcription reporter assay in C3H10T1/2 cells with exogenous Gli1; type: cell-based; conditions: for inhibition of Gli1-mediated transcription (Gli-reporter activity), in words: Gli1-transfected C3H10T1/2 cells, 24 h, 20 µM or 40 µM
T1 sequence (P08151 1-1106): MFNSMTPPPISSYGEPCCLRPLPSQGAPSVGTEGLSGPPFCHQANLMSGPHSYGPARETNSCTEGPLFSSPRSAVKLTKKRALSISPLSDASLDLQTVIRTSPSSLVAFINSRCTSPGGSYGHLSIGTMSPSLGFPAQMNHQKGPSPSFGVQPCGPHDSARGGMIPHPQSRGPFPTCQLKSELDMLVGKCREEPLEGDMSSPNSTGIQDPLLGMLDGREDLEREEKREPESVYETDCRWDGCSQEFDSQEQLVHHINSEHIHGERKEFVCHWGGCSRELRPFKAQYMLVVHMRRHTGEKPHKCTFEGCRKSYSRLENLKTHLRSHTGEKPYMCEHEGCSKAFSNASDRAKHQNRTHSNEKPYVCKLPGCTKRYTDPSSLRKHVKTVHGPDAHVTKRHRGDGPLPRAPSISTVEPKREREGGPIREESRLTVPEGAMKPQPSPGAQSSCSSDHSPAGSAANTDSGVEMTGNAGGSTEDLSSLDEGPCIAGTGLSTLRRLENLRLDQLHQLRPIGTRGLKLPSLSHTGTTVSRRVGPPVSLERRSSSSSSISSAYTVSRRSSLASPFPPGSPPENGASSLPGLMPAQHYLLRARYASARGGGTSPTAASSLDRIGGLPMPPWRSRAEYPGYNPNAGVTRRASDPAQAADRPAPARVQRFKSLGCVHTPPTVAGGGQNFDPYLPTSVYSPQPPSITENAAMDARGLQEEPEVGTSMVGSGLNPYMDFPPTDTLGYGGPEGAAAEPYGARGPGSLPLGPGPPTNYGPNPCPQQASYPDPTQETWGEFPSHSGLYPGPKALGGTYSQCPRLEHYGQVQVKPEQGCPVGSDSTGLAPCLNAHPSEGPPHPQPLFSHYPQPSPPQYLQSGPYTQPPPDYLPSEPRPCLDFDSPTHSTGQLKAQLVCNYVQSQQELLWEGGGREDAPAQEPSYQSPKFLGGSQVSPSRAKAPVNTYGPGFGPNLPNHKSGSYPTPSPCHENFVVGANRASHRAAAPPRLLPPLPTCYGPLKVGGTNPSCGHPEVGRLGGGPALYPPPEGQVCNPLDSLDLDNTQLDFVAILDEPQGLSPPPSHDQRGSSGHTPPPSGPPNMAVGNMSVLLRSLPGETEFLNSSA

endogenous Gli1 = test: Gli-mediated transcription reporter assay in Rh30 cells; type: cell-based; conditions: Rh30 cells without cotransfection of exogenous Gli1, 24 h, 10, 20 or 40 µM
Method in brief: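 Rh30 cells were grown in RPMI-1640 with 10% FBS at 37 °C, 5% CO2. At about 70% confluence they were transfected overnight with GliLuc-BS (500 ng/mL) and pRL-CMV (2.5 ng/mL) using Fugene6. Cells were replated, then dosed 18 h later for 24 h. Lysates were read by dual luciferase (firefly/Renilla). DMSO = 0% inhibition; triplicates, SE shown.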

exogenous Gli1 protein = test: Western blot of Gli1 protein levels in Gli1-transfected C3H10T1/2 cells; type: cell-based, human
[1] = Stability of compounds in C3H10T1/2 cell cultures; type: in vitro ADME, mouse; conditions: 24 hours
BJ-hTERT cells = test: Cell viability assay; type: cell-based; conditions: noncancerous human skin fibroblasts, 40 µM, 72 h
Method in brief: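 Cells plated in 384-well format 24 h before dosing. A 10-mM DMSO stock was diluted in EMEM to 160 µM (4×) and added in triplicate to a final 40 µM. Incubated 68 h at 37 °C, then Alamar Blue for 4 h at 37 °C. Fluorescence read at ex 510 / em 590 nm; viability expressed relative to DMSO control wells.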

C3H10T1/2 cells = test: Toxicity towards C3H10T1/2 cells in the reporter assay; type: cell-based, mouse; conditions: data not shown

Row | Molecule | inhibition of Gli1-mediated transcription (Gli-reporter activity), in words (human Gli1) | further results
1 | C[C@H](C(=O)NCc1ccc(O)cc1)c1cccc(C(=O)c2ccccc2)c1 [Compound 53, (S)-2-(3-Benzoylphenyl)-N-((4-hydroxyphenyl)methyl)propanamide] | decreased activity | –
2 | CC(C(=O)NCCc1ccc(O)cc1)c1cccc(C(=O)c2ccccc2)c1 (racemic) [Compound 37, (±)-2-(3-Benzoylphenyl)-N-(4-hydroxyphenethyl)propanamide] | lower activity than did 36 | –
3 | CCCN(CCc1ccc(O)cc1)C(=O)[C@@H](C)c1cccc(C(=O)c2ccccc2)c1 [Compound 63, (S)-2-(3-Benzoylphenyl)-N-(4-hydroxyphenethyl)-N-propylpropanamide] | – | inhibition of Gli-reporter activity in Rh30 cells, in words (endogenous Gli1): downregulated; exogenous Gli1 protein level (exogenous Gli1 protein): not reduced; stability in the C3H10T1/2 cell cultures [1]: stable; cell viability / toxicity, BJ-hTERT (BJ-hTERT cells): without showing toxicity
4 | O=C(Cc1cccc(Oc2ccccc2)c1)NCCc1ccc(O)cc1 [Compound 42, N-(4-Hydroxyphenethyl)-2-(3-phenoxyphenyl)acetamide] | equipotent | –
5 | COc1ccc(C(=O)NC[C@@H](C)c2cccc(C(=O)c3ccccc3)c2)cc1 [Compound 57, (S)-N-(2-(3-Benzoylphenyl)propyl)-4-methoxybenzamide] | retained the activity | –
6 | O=C(Cc1ccccc1Oc1ccccc1)NCCc1ccc(O)cc1 [Compound 41, N-(4-Hydroxyphenethyl)-2-(2-phenoxyphenyl)acetamide] | decreased activity | –
7 | C[C@H](C(=O)NCCc1ccc(O)c(O)c1)c1cccc(C(=O)c2ccccc2)c1 [Compound 50, (S)-2-(3-Benzoylphenyl)-N-(3,4-dihydroxyphenethyl)propanamide] | – | stability in the C3H10T1/2 cell cultures [1]: significant degradation
8 | C[C@H](COC(=O)Nc1ccc(O)cc1)c1cccc(C(=O)c2ccccc2)c1 [Compound 61, (S)-2-(3-Benzoylphenyl)propyl 4-hydroxyphenylcarbamate] | substantially decreased the activity | –
9 | COc1ccc2cc([C@@H](C)C(=O)NCCc3ccc(O)cc3)ccc2c1 [Compound 38, (R)-N-(4-Hydroxyphenethyl)-2-(6-methoxynaphthalen-2-yl)propanamide] | lower activity than did 35 | –
10 | C[C@H](CNC(=O)NCCc1ccc(O)cc1)c1cccc(C(=O)c2ccccc2)c1 [Compound 60, (S)-1-(2-(3-Benzoylphenyl)propyl)-3-(4-hydroxyphenethyl)urea] | comparable to that of 36 | cell viability / toxicity, BJ-hTERT (BJ-hTERT cells): toxic
11 | C[C@H](C(=O)NCCc1ccc(O)cc1)c1cccc(C(=O)c2ccccc2)c1 [Compound 36, (S)-2-(3-Benzoylphenyl)-N-(4-hydroxyphenethyl)propanamide] | high activity | inhibition of Gli-reporter activity in Rh30 cells, in words (endogenous Gli1): downregulated; exogenous Gli1 protein level (exogenous Gli1 protein): not reduced; stability in the C3H10T1/2 cell cultures [1]: stable; toxicity towards the C3H10T1/2 cells (C3H10T1/2 cells): minimal toxicity as compared to 32; cell viability / toxicity, BJ-hTERT (BJ-hTERT cells): without showing toxicity
12 | C[C@H](CNC(=O)Nc1ccc(O)cc1)c1cccc(C(=O)c2ccccc2)c1 [Compound 59, (S)-1-(2-(3-Benzoylphenyl)propyl)-3-(4-hydroxyphenyl)urea] | comparable to that of 36 | cell viability / toxicity, BJ-hTERT (BJ-hTERT cells): toxic
13 | C[C@H](C(=O)NCCc1ccc(O)cc1)c1cccc(C(O)c2ccccc2)c1 (stereo partly drawn) [Compound 39, (2S)-2-(3-(Hydroxy(phenyl)methyl)phenyl)-N-(4-hydroxyphenethyl)propanamide] | less potent than 36 | –
14 | O=C(Cc1ccc(Oc2ccccc2)cc1)NCCc1ccc(O)cc1 [Compound 43, N-(4-Hydroxyphenethyl)-2-(4-phenoxyphenyl)acetamide] | equipotent | –
15 | (S)-2-(3-Benzoylphenyl)-N-(4-methoxyphenethyl)propanamide [Compound 47] | decrease in the activity | –
16 | COc1ccc(COC[C@@H](C)c2cccc(C(=O)c3ccccc3)c2)cc1 [Compound 58, (S)-(3-(1-(4-Methoxybenzyloxy)propan-2-yl)phenyl)(phenyl)methanone] | almost no activity | –
17 | C[C@H](COC(=O)NCCc1ccc(O)cc1)c1cccc(C(=O)c2ccccc2)c1 [Compound 62, (S)-2-(3-Benzoylphenyl)propyl 4-hydroxyphenethylcarbamate] | substantially decreased the activity | –
18 | C[C@H](C(=O)Nc1ccc(O)cc1)c1cccc(C(=O)c2ccccc2)c1 [Compound 54, (S)-2-(3-Benzoylphenyl)-N-(4-hydroxyphenyl)propanamide] | decreased activity | –
19 | (S)-2-(3-Benzoylphenyl)-N-(2-hydroxyphenethyl)propanamide [Compound 44] | slightly decreased at 20 µM | –
20 | C[C@H](CNC(=O)c1ccc(O)cc1)c1cccc(C(=O)c2ccccc2)c1 [Compound 55, (S)-N-(2-(3-Benzoylphenyl)propyl)-4-hydroxybenzamide] | better activity | –
21 | C[C@H](C(=O)N(CCc1ccc(O)cc1)CCc1ccc(O)cc1)c1cccc(C(=O)c2ccccc2)c1 [Compound 65, (S)-2-(3-Benzoylphenyl)-N,N-bis(4-hydroxyphenethyl)propanamide] | – | inhibition selectivity of Gli1-mediated transcription over Gli2-mediated transcription (human Gli1; C3H10T1/2 cells, from IC50 values): least selective; stability in the C3H10T1/2 cell cultures [1]: stable
22 | C[C@H](C(=O)NCCc1ccc(O)cc1)c1cccc(Cc2ccccc2)c1 [Compound 40, (S)-2-(3-Benzylphenyl)-N-(4-hydroxyphenethyl)propanamide] | less potent than 36 | –
23 | CC(C)Cc1ccc(C(C)C(=O)NCCc2ccc(O)cc2)cc1 (stereo not drawn) [Compound 34, N-(4-Hydroxyphenethyl)-2-(4-isobutylphenyl)propanamide] | modest inhibition | –
24 | (S)-2-(3-Benzoylphenyl)-N-(4-chlorophenethyl)propanamide [Compound 49] | slightly lower activity than 36 | –
25 | (S)-2-(3-Benzoylphenyl)-N-(3-hydroxy-4-methoxyphenethyl)propanamide [Compound 52] | reduced the activity by about half | –
26 | (S)-2-(3-Benzoylphenyl)-N-phenethylpropanamide [Compound 48] | significantly lower activity than 36 | –
27 | (S)-2-(3-Benzoylphenyl)-N-(4-hydroxy-3-methoxyphenethyl)propanamide [Compound 51] | reduced the activity by about half | –
28 | C[C@H](CNC(=O)CCc1ccc(O)cc1)c1cccc(C(=O)c2ccccc2)c1 [Compound 56, (S)-N-(2-(3-Benzoylphenyl)propyl)-3-(4-hydroxyphenyl)propanamide] | modest increase in the potency | –
